ChEMBL document CHEMBL1147012 (Bioorg Med Chem Lett, 2006)
Active and inactive are the calls of the source. The calls are words filed in the database; no cut-off is given here.

Assays:
Tubulin = test: Inhibition of microtubule polymerization; type: functional, Homo sapiens
How it was run: (§1)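 Microtubule polymerization assay run with a fixed, short incubation time.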

PC-3 = test: Cytotoxicity against human PC3 cell line; type: functional, cell-based
Tubulin (Homo sapiens) [1] = target: T1, Tubulin (Homo sapiens) (UniProt P68371+Q9H4B7+P0DPH7+P68366+Q13509+Q71U36+P04350+Q3ZCM7+P07437+P68363+Q9BQE3+Q6PEY2+Q13885+Q9BVA1+Q9BUF5); test: Inhibition of microtubule polymerization up to 150 uM; type: functional; how it was run: as §1
Tubulin (Homo sapiens) [2] = target: T1, Tubulin (Homo sapiens); test: Inhibition of microtubule polymerization up to 150 uM

Row | IC50 (Tubulin) | Activity (Tubulin (Homo sapiens) [1]) | Activity (Tubulin (Homo sapiens) [2]) | SMILES | IC50 (PC-3)
1 | 59000 nM |  |  | COc1cc2c(c(OC)c1OC)-c1ccc(=O)c(OC)cc1[C@@H](NS(=O)(=O)c1ccc([N+](=O)[O-])cc1[N+](=O)[O-])CC2 | 10200 nM
2 | 58000 nM |  |  | COc1cc2c(c(OC)c1OC)-c1ccc(=O)c(OC)cc1[C@@H](NS(=O)(=O)c1ccccc1[N+](=O)[O-])CC2 | 905 nM
3 | 9700 nM |  |  | COc1cc2c(c(OC)c1OC)-c1ccc(OC)c(=O)cc1[C@@H](NS(=O)(=O)c1ccc([N+](=O)[O-])cc1[N+](=O)[O-])CC2 | 50 nM
4 | 4600 nM |  |  | COc1cc2c(c(OC)c1OC)-c1ccc(OC)c(=O)cc1[C@@H](Nc1ccc([N+](=O)[O-])cc1[N+](=O)[O-])CC2 | 9 nM
5 | 68000 nM |  |  | COc1cc2c(c(OC)c1OC)-c1ccc(=O)c(OC)cc1[C@@H](NCC(C)=O)CC2 | 93 nM
6 | 5600 nM |  |  | COc1cc2c(c(OC)c1OC)-c1ccc(OC)c(=O)cc1[C@@H](NS(=O)(=O)c1ccccc1[N+](=O)[O-])CC2 | 19.8 nM
7 |  |  | inactive | CCN[C@H]1CCc2cc(OC)c(OC)c(OC)c2-c2ccc(=O)c(OC)cc21 | 1720 nM

Second part, the compound before the results:

Row | SMILES | IC50 (Tubulin) | Activity (Tubulin (Homo sapiens) [1]) | Activity (Tubulin (Homo sapiens) [2]) | IC50 (PC-3)
8 | COc1cc2c(c(OC)c1OC)-c1ccc(=O)c(OC)cc1[C@@H](NC(C)=O)CC2 [ISOCOLCHICINE] |  |  |  | 4600 nM
9 | CCN[C@H]1CCc2cc(OC)c(OC)c(OC)c2-c2ccc(OC)c(=O)cc21 |  |  |  | 17.6 nM
10 | COc1cc2c(c(OC)c1OC)-c1ccc(=O)c(OC)cc1[C@@H](Nc1ccc([N+](=O)[O-])cc1[N+](=O)[O-])CC2 |  |  |  | 5700 nM
11 | COc1cc2c(c(OC)c1OC)-c1ccc(=O)c(OC)cc1[C@@H](/N=C(/C)S)CC2 |  | inactive |  | 1750 nM
12 | COc1cc2c(c(OC)c1OC)-c1ccc(OC)c(=O)cc1[C@@H](/N=C(/C)S)CC2 | 2200 nM |  |  | 97.5 nM
13 | COc1cc2c(c(OC)c1OC)-c1ccc(OC)c(=O)cc1[C@@H](NCC(C)=O)CC2 |  |  |  | 7.6 nM
